Columns and labels:
[1] = Antioxidant activity assessed as DPPH radical scavenging activity after 30 mins by plate reader analysis; type: physicochemical; details: for Activity: 0.5 h
Outline: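 DPPH radical (150 μM in MeOH, 180 μL) mixed with 20 μL compound in water (solutions 62.5–1000 μM); 30 min, room temperature, dark; absorbance 490 nm. Sample-only blanks in MeOH; water+DPPH and water+MeOH references. Vitamin C as positive control. Scavenging % from corrected absorbances; EC50 by nonlinear regression; triplicate, mean ± SD.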

[2] = Potency index, ratio of vitamin C EC50 to compound EC50 for DPPH radical scavenging activity

EC50 [1] [µM] | Activity [1] | Structure (SMILES) | Ratio EC50 [2]
31.6 | Dose-dependent effect | COc1cc(/C=C/C(=O)O[C@H]2[C@H](OC[C@H]3O[C@@H](Oc4cc5c(cc4O)C[C@@H](C(=O)O)N5C(=O)/C=C/c4ccc(O[C@@H]5O[C@H](CO)[C@@H](O)[C@H](O)[C@H]5O)cc4)[C@H](O)[C@@H](O)[C@@H]3O)O[C@H](CO)[C@@H](O)[C@@H]2O)ccc1O | –
27.6 | Dose-dependent effect | COc1cc(/C=C/C(=O)O[C@H]2[C@H](OC[C@H]3O[C@@H](Oc4cc5c(cc4O)C[C@@H](C(=O)O)N5C(=O)/C=C/c4ccc(O)c(OC)c4)[C@H](O)[C@@H](O)[C@@H]3O)O[C@H](CO)[C@@H](O)[C@@H]2O)ccc1O | –
15.3 | Dose-dependent effect | O=C(/C=C/c1ccc(O)c(O)c1)O[C@H]1[C@H](OC[C@H]2O[C@@H](Oc3cc4c(cc3O)C[C@@H](C(=O)O)N4C(=O)/C=C/c3ccc(O)cc3)[C@H](O)[C@@H](O)[C@@H]2O)O[C@H](CO)[C@@H](O)[C@@H]1O | 2
29.1 | Dose-dependent effect | COc1cc(/C=C/C(=O)O[C@H]2[C@H](OC[C@H]3O[C@@H](Oc4cc5c(cc4O)C[C@@H](C(=O)O)N5C(=O)/C=C/c4ccc(O)cc4)[C@H](O)[C@@H](O)[C@@H]3O)O[C@H](CO)[C@@H](O)[C@@H]2O)ccc1O | –
40.1 | Dose-dependent effect | COc1cc(/C=C/C(=O)N2c3cc(O[C@@H]4O[C@H](CO[C@@H]5O[C@H](CO)[C@@H](O)[C@H](O)[C@H]5O)[C@@H](O)[C@H](O)[C@H]4O)c(O)cc3C[C@H]2C(=O)O)ccc1O | –
16.1 | Dose-dependent effect | COc1cc(/C=C/C(=O)N2c3cc(O[C@@H]4O[C@H](CO[C@@H]5O[C@H](CO)[C@@H](O)[C@H](O)[C@H]5OC(=O)/C=C/c5ccc(O)c(O)c5)[C@@H](O)[C@H](O)[C@H]4O)c(O)cc3C[C@H]2C(=O)O)ccc1O | 2
35.4 | Dose-dependent effect | COc1cc(/C=C/C(=O)OC[C@H]2O[C@@H](OC[C@H]3O[C@@H](Oc4cc5c(cc4O)C[C@@H](C(=O)O)N5C(=O)/C=C/c4ccc(O)cc4)[C@H](O)[C@@H](O)[C@@H]3O)[C@H](O)[C@@H](O)[C@@H]2O)ccc1O | –

Second part, the molecule before the results:

Structure (SMILES) | EC50 [1] [µM] | Activity [1] | Ratio EC50 [2]
O=C(O)[C@@H]1Cc2cc(O)c(O[C@@H]3O[C@H](CO[C@@H]4O[C@H](CO)[C@@H](O)[C@H](O)[C@H]4O)[C@@H](O)[C@H](O)[C@H]3O)cc2N1C(=O)/C=C/c1ccc(O)cc1 | 42.9 | Dose-dependent effect | –
O=C(O)[C@@H]1Cc2cc(O)c(O[C@@H]3O[C@H](CO[C@@H]4O[C@H](CO)[C@@H](O)[C@H](O)[C@H]4O)[C@@H](O)[C@H](O)[C@H]3O)cc2N1C(=O)/C=C/c1ccc(O[C@@H]2O[C@H](CO)[C@@H](O)[C@H](O)[C@H]2O)cc1 | 43.5 | Dose-dependent effect | –
O=C1O[C@H]([C@@H](O)CO)C(O)=C1O [ASCORBIC ACID] | 30.2 | – | –
O=C(O)[C@@H]1Cc2cc(O)c(O[C@@H]3O[C@H](CO)[C@@H](O)[C@H](O)[C@H]3O)cc2N1C(=O)/C=C/c1ccc(O)cc1 | 35.1 | Dose-dependent effect | –
COc1cc(/C=C/C(=O)N2c3cc(O[C@@H]4O[C@H](CO[C@@H]5O[C@H](CO)[C@@H](O)[C@H](O)[C@H]5O)[C@@H](O)[C@H](O)[C@H]4O)c(O)cc3C[C@H]2C(=O)O)ccc1O[C@@H]1O[C@H](CO)[C@@H](O)[C@H](O)[C@H]1O | 40.9 | Dose-dependent effect | –
O=C(O)[C@@H]1Cc2cc(O)c(O[C@@H]3O[C@H](CO)[C@@H](O)[C@H](O)[C@H]3O)cc2N1C(=O)/C=C/c1ccc(O[C@@H]2O[C@H](CO)[C@@H](O)[C@H](O)[C@H]2O)cc1 | 38.3 | Dose-dependent effect | –
COc1cc(/C=C/C(=O)N2c3cc(O[C@@H]4O[C@H](CO)[C@@H](O)[C@H](O)[C@H]4O)c(O)cc3C[C@H]2C(=O)O)ccc1O[C@@H]1O[C@H](CO)[C@@H](O)[C@H](O)[C@H]1O | 34.6 | Dose-dependent effect | –
COc1cc(/C=C/C(=O)N2c3cc(O[C@@H]4O[C@H](CO)[C@@H](O)[C@H](O)[C@H]4O)c(O)cc3C[C@H]2C(=O)O)ccc1O | 35.1 | Dose-dependent effect | –
